Assay [1] deals with Aorta. The experiment in a line: Vasorelaxant activity in potassium depolarized guinea pig aortic strip assessed as inhibition of calcium-induced contraction at 50 uM. The assay is classed as functional. The note with it: Cavia porcellus.
Assay [2] in a line: Negative chronotropic activity against potassium-induced contraction in guinea pig left atrium assessed as decrease atrial rate. The assay is classed as functional, tissue-based. The note with it: Cavia porcellus, Cardiac atrium.
Assay [3] in a line: Negative inotropic activity against potassium-induced contraction in guinea pig left atrium assessed as decrease in developed tension. The note with it: Cavia porcellus, Cardiac atrium. The assay is classed as functional, tissue-based.
Assay [4] can be described thus: Negative chronotropic activity against potassium-induced contraction in guinea pig left atrium assessed as decrease atrial rate at 10 uM relative to control. The assay is classed as functional, Cavia porcellus, Cardiac atrium. Further details: scale not given: the % may be the effect or the level left.
Assay [5] can be described thus: Negative inotropic activity against potassium-induced contraction in guinea pig left atrium assessed as decrease in developed tension at 5 uM relative to control. The assay is classed as functional, Cavia porcellus, Cardiac atrium. Further details: scale not given: the % may be the effect or the level left.
Assay [6] is described as follows: Antiarrhythmic activity in sinusoidal alternating current-induced guinea pig left atrium assessed as increase in current strength at which extra beats occur at 1 uM measured every 30 mins. The assay is classed as functional, Cavia porcellus, Cardiac atrium. The method in brief:
(§1)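 Isolated guinea pig left atria, electrically driven at 1 Hz, were exposed to sinusoidal alternating current to induce arrhythmia. The read-out was the rise in the ac-arrhythmia threshold over concentrations up to 100 μM.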

The species entered for assay [7] is Cavia porcellus. The experiment in a line: Agonist activity at muscarinic M2 receptor in guinea pig left atrium assessed as negative ionotropic activity in presence of 1 uM atropine. The assay is classed as functional, tissue-based. The note with it: Cardiac atrium. The method in brief:
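Isolated guinea-pig left atria electrically driven at 1 Hz; contractile force (inotropy) recorded. Potency values derived by probit analysis (Litchfield and Wilcoxon).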

The nature of assay [8]: Negative chronotropic activity against potassium-induced contraction in guinea pig left atrium assessed as decrease atrial rate at 100 uM relative to control. The assay is classed as functional, Cavia porcellus, Cardiac atrium. Further details: scale not given: the % may be the effect or the level left.
The nature of assay [9]: Antiarrhythmic activity in sinusoidal alternating current-induced guinea pig left atrium assessed as increase in current strength at which extra beats occur measured every 30 mins. The assay is classed as functional, tissue-based. The settings on record: Cavia porcellus, Cardiac atrium, 0.5 h. The method in brief: as §1
Assay [10] can be described thus: Antiarrhythmic activity in sinusoidal alternating current-induced guinea pig left atrium assessed as increase in current strength at which extra beats occur at 50 uM measured every 30 mins. The assay is classed as functional, Cavia porcellus, Cardiac atrium. In a few lines: as §1
Assay [11] in a line: Cardioprotective effect in Langendorff perfused guinea pig spontaneously beating […] assessed as duration of ventricular action potential at 10 uM (RVb = 140 to 161 +/- 2 to 8 ms). The assay is classed as functional, Cavia porcellus, Cardiac ventricle. The method in brief:
(§2)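 Whole guinea pig hearts were Langendorff-perfused and their ECG recorded at graded concentrations. Intervals read were PR (atrioventricular conduction time), QT (ventricular action potential duration) and QRS (intraventricular conduction time).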

The nature of assay [12]: Cardioprotective effect in Langendorff perfused guinea pig spontaneously beating […] assessed as duration of ventricular action potential at 1 uM (RVb = 140 to 161 +/- 2 to 8 ms). The assay is classed as functional, Cavia porcellus, Cardiac ventricle. In a few lines: as §2
A short description of assay [13]: Cardioprotective effect in Langendorff perfused guinea pig spontaneously beating […] assessed as atrioventicular conduction time at 1 uM (RVb = 50 to 55 +/- 1 to 4 ms). The settings on record: Cavia porcellus. The assay is classed as functional. The method in brief:
as §2

Assay [14] is described as follows: Negative inotropic activity against potassium-induced contraction in guinea pig left atrium assessed as decrease in developed tension at 0.1 uM relative to control. The assay is classed as functional, Cavia porcellus, Cardiac atrium. Further details: scale not given: the % may be the effect or the level left.
The nature of assay [15]: Cardioprotective effect in Langendorff perfused guinea pig spontaneously beating […] assessed as duration of ventricular action potential at 0.1 uM (RVb = 140 to 161 +/- 2 to 8 ms). The assay is classed as functional, Cavia porcellus, Cardiac ventricle. The method in brief:
as §2

A short description of assay [16]: Cardioprotective effect in Langendorff perfused guinea pig spontaneously beating […] assessed as duration of ventricular action potential at 0.01 uM (RVb = 140 to 161 +/- 2 to 8 ms). The assay is classed as functional, Cavia porcellus, Cardiac ventricle. In a few lines: as §2
A short description of assay [17]: Cardioprotective effect in Langendorff perfused guinea pig spontaneously beating […] assessed as duration of ventricular action potential at 0.001 uM (RVb = 140 to 161 +/- 2 to 8 ms). The assay is classed as functional, Cavia porcellus, Cardiac ventricle. In a few lines:
as §2

A short description of assay [18]: Cardioprotective effect in Langendorff perfused guinea pig spontaneously beating […] assessed as intraventicular conduction time at 10 uM (RVb = 19 to 24 +/- 1 to 2 ms). The assay is classed as functional. The note with it: Cavia porcellus. The method in brief: as §2
Assay [19] is described as follows: Cardioprotective effect in Langendorff perfused guinea pig spontaneously beating […] assessed as intraventicular conduction time at 1 uM (RVb = 19 to 24 +/- 1 to 2 ms). The assay is classed as functional. The settings on record: Cavia porcellus. In a few lines:
as §2

A short description of assay [20]: Cardioprotective effect in Langendorff perfused guinea pig spontaneously beating […] assessed as intraventicular conduction time at 0.1 uM (RVb = 19 to 24 +/- 1 to 2 ms). The assay is classed as functional. The note with it: Cavia porcellus. The method in brief:
as §2

Assay [21] can be described thus: Cardioprotective effect in Langendorff perfused guinea pig spontaneously beating […] assessed as intraventicular conduction time at 0.01 uM (RVb = 19 to 24 +/- 1 to 2 ms). The assay is classed as functional. The settings on record: Cavia porcellus. In a few lines:
as §2

Assay [22] in a line: Cardioprotective effect in Langendorff perfused guinea pig spontaneously beating […] assessed as intraventicular conduction time at 0.001 uM (RVb = 19 to 24 +/- 1 to 2 ms). The assay is classed as functional. The settings on record: Cavia porcellus. The method in brief:
as §2

The nature of assay [23]: Cardioprotective effect in Langendorff perfused guinea pig spontaneously beating […] assessed as atrioventicular conduction time at 10 uM (RVb = 50 to 55 +/- 1 to 4 ms). The assay is classed as functional. The settings on record: Cavia porcellus. The method in brief: as §2
Assay [24] is described as follows: Cardioprotective effect in Langendorff perfused guinea pig spontaneously beating […] assessed as atrioventicular conduction time at 0.1 uM (RVb = 50 to 55 +/- 1 to 4 ms). The assay is classed as functional. The note with it: Cavia porcellus. In a few lines: as §2
Assay [25] in a line: Cardioprotective effect in Langendorff perfused guinea pig spontaneously beating […] assessed as atrioventicular conduction time at 0.01 uM (RVb = 50 to 55 +/- 1 to 4 ms). The assay is classed as functional. The note with it: Cavia porcellus. In a few lines:
as §2

Assay [26] is described as follows: Cardioprotective effect in Langendorff perfused guinea pig spontaneously beating […] assessed as atrioventicular conduction time at 0.001 uM (RVb = 50 to 55 +/- 1 to 4 ms). The assay is classed as functional. The settings on record: Cavia porcellus. The method in brief: as §2
Assay [27] deals with Heart. Description: Cardioprotective effect in Langendorff perfused guinea pig spontaneously beating […] assessed as heart rat at 0.001 uM (RVb = 175 to 190 +/- 5 to 11 bpm). The assay is classed as functional, Cavia porcellus.
The subject of assay [28] is Heart. The experiment in a line: Cardioprotective effect in Langendorff perfused guinea pig spontaneously beating […] assessed as heart rat at 0.01 uM (RVb = 175 to 190 +/- 5 to 11 bpm). The assay is classed as functional, Cavia porcellus.
Assay [29] concerns Heart. Description: Cardioprotective effect in Langendorff perfused guinea pig spontaneously beating […] assessed as heart rat at 0.1 uM (RVb = 175 to 190 +/- 5 to 11 bpm). The assay is classed as functional, Cavia porcellus.
In assay [30] the test system is Heart. Description: Cardioprotective effect in Langendorff perfused guinea pig spontaneously beating […] assessed as heart rat at 1 uM (RVb = 175 to 190 +/- 5 to 11 bpm). The assay is classed as functional, Cavia porcellus.
For assay [31], the system named is Heart. Description: Cardioprotective effect in Langendorff perfused guinea pig spontaneously beating […] assessed as heart rat at 10 uM (RVb = 175 to 190 +/- 5 to 11 bpm). The assay is classed as functional, Cavia porcellus.
A short description of assay [32]: Negative inotropic activity against potassium-induced contraction in guinea pig left atrium assessed as decrease in developed tension at 1 uM relative to control. The assay is classed as functional, Cavia porcellus, Cardiac atrium. Further details: scale not given: the % may be the effect or the level left.
A short description of assay [33]: Antiarrhythmic activity in sinusoidal alternating current-induced guinea pig left atrium assessed as increase in current strength at which extra beats occur at 10 uM measured every 30 mins. The assay is classed as functional, Cavia porcellus, Cardiac atrium. In a few lines:
as §1

The test system of assay [34] is Aorta. Description: Vasorelaxant activity in potassium depolarized guinea pig aortic strip assessed as inhibition of calcium-induced contraction at 100 uM. The assay is classed as functional. The settings on record: Cavia porcellus.
Assay [35] relates to Aorta. Description: Negative inotropic activity in potassium depolarized guinea pig aortic strip assessed as inhibition of calcium-induced contraction at 1 uM. The assay is classed as functional, tissue-based. The settings on record: Cavia porcellus.
The species named for assay [36] is Cavia porcellus. Description: Negative inotropic activity in guinea pig longitudinal smooth muscle assessed as inhibition of calcium-induced contraction at 1 uM. The assay is classed as functional.

Activity calls are given as the source filed them.

The term inhibition denotes the share of the control response that was lost under treatment. In general, EC50 refers to the concentration giving half of the maximal effect. Regarding `COc1ccc2c(c1)nc(Cc1ccccc1)c(=O)n2C[C@H]1CCCN2CCCC[C@@H]12`, the inhibition at 50 µM with Aorta [1] amounted to 18%. The values for the EC50 in assay [2] and in [3] were 2750 nM and 110 nM, respectively. Moreover, the Activity in assay [4] is given as 62%; in [5] it was 86%; in assay [6], 14%.

Regarding `CN1[C@@H]2CC[C@H]1C[C@@H](OC(=O)C(CO)c1ccccc1)C2` (some centres undefined), the inhibition result in the assay listed under Cavia porcellus [7] was “inactive”.

On to `Cc1cccc(C)c1NC(=O)CSC[C@@H]1CCCN2CCCC[C@H]12` [LUPINYLTHIOACETYLANILIDE], for which the Activity in [8] was 30%; in [10], 67%; in assay [11], 168 ms; in [12], 164 ms; in assay [14], 48%; in assay [15], 157 ms. In addition, the Activity amounted to 155 ms in assay [16]; 150 ms in [17]; 181 bpm in the assay on Heart [27]; 175 bpm in the assay on Heart [28]; 171 bpm with Heart [29]; 166 bpm with Heart [30]. In addition, the Activity with Heart [31] stood at 156 bpm. Moreover, the 50% effective concentration (EC50) in [9] was 590 nM. Besides, the AV conduction time is 55 ms in [13]; 60 ms in assay [23]; 53 ms in assay [24]; 51 ms in assay [25]; 52 ms in assay [26]. In addition, the intraventricular conduction time was determined as 23 ms in assay [18]; 24 ms in assay [19]; 24 ms in [20]; 22 ms in [21]; 22 ms in assay [22].

In the case of `Cc1cccc(C)c1NC[C@@H]1CCCN2CCCC[C@H]12`, in the assay with Aorta [1], the inhibition at 50 µM was found to be 27%. In addition, the EC50 in [3] is 23 nM. Moreover, the figures for the Activity in assay [4], in assay [32] and in [33] were 40%, 75% and 28%, respectively.

In the case of `COc1cc(NC(C)=O)c(Cl)cc1C(=O)NC[C@@H]1CCCN2CCCC[C@H]12`, the inhibition at 100 µM in the assay on Aorta [34] turned out to be 4%. In addition, the EC50 in assay [3] was determined as 18 nM; in assay [9], 240 nM. Further, the Activity in [8] was found to be 6%; in assay [5], 93%; in [33] it was 84%; in assay [11], 155 ms; in assay [12], 152 ms; in assay [15] it was 150 ms. Moreover, the Activity in assay [16] is 141 ms; in assay [17], 139 ms; with Heart [27], 172 bpm; in the assay with Heart [28], 170 bpm; in the assay on Heart [29], 168 bpm; with Heart [30], 167 bpm. The Activity with Heart [31] was found to be 165 bpm. Moreover, the AV conduction time in assay [13] was 56 ms; in assay [23] it was 56 ms; in assay [24] it was 53 ms; in [25], 54 ms; in assay [26], 52 ms. The intraventricular conduction time was determined as 22 ms in [18]; 22 ms in [19]; 21 ms in [20]; 20 ms in [21]; 20 ms in [22]. Also, the inhibition entry with Aorta [35] and in the assay filed under Cavia porcellus [36] was “inactive” in each case.

For the origin of these results see ChEMBL document CHEMBL1177711, “Novel quinolizidinyl derivatives as antiarrhythmic agents: 2. Further investigation” (J Med Chem, 2010).
